Experimental data from different studies.
Each line is one published result; the experiments were not run side by side.
Target: Tyrosine-protein kinase Lyn (LYN, Homo sapiens, UniProt P07948)

Compound	read-out	action	technique	tested at	endpoint	value
Cc1cnc(NC2CCOCC2)nc1-n1cnc(C(=O)NC(CN)c2cc(F)cc(Cl)c2)c1 (stereo not drawn)	enzyme activity	inhibitor	radiometric	1 µM	remaining activity	84%
CCN(CC)CCNC(=O)c1c(C)[nH]c(/C=C2\C(=O)Nc3ccc(F)cc32)c1C	enzyme activity	inhibitor		0.3 µM	inhibition	42%
COc1cc(Cl)c(C(=O)N[C@@H](CN[C@H]2CC[C@@H](N)CC2)Cc2ccc(C#N)cc2)cc1-c1ccc(CN[C@H](C)c2ccc(C)cc2)o1	enzyme activity	inhibitor		1 µM	remaining activity	90%
CN(C(=O)c1ccccc1)c1cc(N(C)c2ccc3c(c2)CCc2ccc(C(=O)NCCN4CCOCC4)cc2C3=O)ccc1F	cell-free assay		competition with immobilised ligand	1 µM	remaining binding	86%
Nc1ncnc2occ(-c3ccc(NC(=O)Nc4cc(C(F)(F)F)ccc4F)cc3)c12	enzyme activity	inhibitor		20 µM	remaining activity	1.4%
Cc1ccc(NC(=O)c2ccc(CN3CCN(C)CC3)cc2)cc1Nc1nccc(-c2cccnc2)n1	enzyme activity	inhibitor		0.5 µM	activity vs control	59.6%
CS(=O)(=O)c1cc(C2(NC(=O)c3cncc4c3cnn4-c3ccc(F)cc3)CC2)ccn1	cell-free assay		competition with immobilised ligand	1 µM	remaining binding	100%
Cc1ccc(-n2nc(C(C)(C)C)cc2NC(=O)Nc2ccc(OCCN3CCOCC3)c3ccccc23)cc1	enzyme activity	inhibitor		10 µM	inhibition	81%
O=C1Nc2ccc(Cl)cc2C1=Cc1cc(Cl)c(O)c(Cl)c1	cell-free assay			0.5 µM	remaining signal	81.6%
Cn1c2c(c3ccc(Cl)c(Cl)c31)C(C#N)C1(CCCC1)NC2=O (stereo not drawn)	thermal stability		DSF	10 µM	ΔTm	0 °C
C[C@H](NC(=O)c1cnc2n1[C@](C)(Cc1ccc(C#N)cc1)C(=O)N2c1cc(Cl)c(F)c(Cl)c1)C(=O)NC1(c2ccccn2)CC1	cell-free assay		competition with immobilised ligand	1 µM	remaining binding	100%
Cc1ccc(NC(=O)c2ccc(C)c(C(F)(F)F)c2)cc1C#Cc1nn(C2CCC(O)CC2)c2ncnc(N)c12 (stereo not drawn)	cell-free assay	inhibitor		10 µM	remaining signal	0%
CN1CCC2(CC1)NC(=O)c1c(c3ccc(Cl)c(Cl)c3n1C)C2C#N (racemic)	thermal stability		DSF	10 µM	ΔTm	-0.1 °C
CC(C)(C)c1nc2c(s1)c1nc(N)ncc1c1ccc(NS(=O)(=O)c3c(F)cccc3F)c(F)c12	enzyme activity	inhibitor	radiometric	1 µM	remaining activity	87%
Cn1c2c(Cl)c(Cl)ccc2c2cc(N)[nH]c(=O)c21	thermal stability		DSF	10 µM	ΔTm	0.3 °C
CCN(CC)CCNC(=O)c1c(C)[nH]c(/C=C2\C(=O)Nc3ccc(Cl)cc32)c1C	enzyme activity	inhibitor		0.5 µM	remaining activity	6.34%
Cn1c2c(Cl)c(Cl)ccc2c2cn[nH]c(=O)c21	thermal stability		DSF	10 µM	ΔTm	-0.1 °C
Cc1c(NC(=O)c2cc(C(N)=O)nc3cc(F)ccc23)c(C(F)(F)F)nn1Cc1ccc(C#N)cc1	cell-free assay		competition with immobilised ligand	1 µM	remaining binding	100%
